An excerpt weighted towards active compounds, which were near 0.89% of everything screened.
beta cell repl = inducers of MIN6 beta-cell proliferation, primary screen, ATP luminescence, uHTS. hit rate 0.29% among 330,000. proliferation, % at 10 µM. MIN6 cells proliferation, ATPlite luminescence, 48 h; cells starved in 0.2% serum; 100% = growth in 10% serum;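 active = compounds whose signal lies at least 3.5 SD above the mean of all wells on their plate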;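 note: 0% = DMSO-treated cells in low-serum medium and 100% = 10% serum control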
T cell modulator = modulators of CD8 T cell-vesicle binding, primary screen, mouse 2C CD8+ T cells, flow cytometry | response (vesicle binding), % at 7 µM | 2C CD8+ T cell-vesicle binding; active compounds read low | hit rate 0.068% among 330,000;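 active = response, share of CD8 T cells binding vesicles, and their 90th percentile fluorescence all below set limits, cut at about 80% in these data, passing the limit was not always enough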;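 note: values below 100% mean blocked vesicle binding to the CD8+ T cells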
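incubation = binding step 1.5 h, 37 °C, antibody labelling 20 min, ice | test system = 2C mouse CD8+ T cells | read-out basis = percent CD8+ FL2 mean versus row control | controls = Peptide-free naked vesicles (low) and QL9 vesicles with 0.7% DMSO vehicle (high) | detection = flow cytometry of vesicle-bound cells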
V-ATPase pHluor = regulators of yeast V-ATPase proton pumping, primary screen, pHLuorin cytosolic pH fluorescence. S. cerevisiae. response, % at 10 µM. hit rate 0.37% among 350,000. AID 504577, 2011; in the data active = response mostly above about 7.3%, no sharp cut-off; inactive = mostly below about 5.4%; note: actives read high
Arrestin-AP2 inh = inhibitors of beta-arrestin/AP2 binding, primary screen, biochemical, GPCR trafficking, flow cytometry. FITC-arrestin peptide / GST-AP2 beads; AP2 beta2 appendage carries R879A mutation. inhibition, % at 10 µM. hit rate 0.31% among 340,000. AID 504490, 2011;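 active = inhibition above a set limit, near 3 SD of compounds lacking own fluorescence, cut at about 54% in these data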;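 note: plate controls were DMSO wells for no effect and 5 µM unlabelled arrestin peptide for full effect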
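System: GST-AP2 R879A glutathione beads; medium: PBS, Tween 20 0.05%, BSA 0.1%; reagent: fluorescein-tagged arrestin peptide at 50 nM final; schedule: pre-incubation 12 min, peptide binding 1 h, room temperature; detection: flow cytometry, FL1 (488/535 nm); read-out: inhibition as reduced fluorescein signal on beads, percent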
NTR1 ag = agonists of human NTR1, primary screen, imaging, U2OS cells, beta-arrestin-GFP, high content. Neurotensin receptor type 1 (Homo sapiens), P30989. NTR1-U2OS beta-arrestin-GFP spot imaging, agonist mode. activation, % at 20 µM. hit rate 0.17% among 330,000;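 active = activation at or above 40% of the spot to cytoplasm intensity ratio, with at least 20 cells analyzed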;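 note: 0% = DMSO without peptide and 100% = 100 nM NTR1 peptide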
Target sequence (P30989 whole entry, looked up): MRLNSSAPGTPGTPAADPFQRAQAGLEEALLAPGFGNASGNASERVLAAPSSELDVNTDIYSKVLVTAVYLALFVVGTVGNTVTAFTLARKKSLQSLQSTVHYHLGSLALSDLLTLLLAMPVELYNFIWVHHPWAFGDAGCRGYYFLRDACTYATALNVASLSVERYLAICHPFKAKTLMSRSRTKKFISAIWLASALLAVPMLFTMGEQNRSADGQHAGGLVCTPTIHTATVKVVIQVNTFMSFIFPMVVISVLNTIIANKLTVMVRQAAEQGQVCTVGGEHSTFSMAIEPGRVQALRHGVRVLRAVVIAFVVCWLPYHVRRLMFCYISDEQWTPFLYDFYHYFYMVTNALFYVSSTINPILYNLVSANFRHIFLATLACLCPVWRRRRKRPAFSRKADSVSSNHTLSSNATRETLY
XiGFP reactiv = activators of inactive X chromosome reactivation, primary screen, imaging, XiGFP fibroblasts, GFP high-content imaging, set 2. hit rate 0.055% among 360,000. XiGFP mouse fibroblasts, % GFP-positive cells imaging, 3 d; cells co-treated with 5-aza-dC sensitizer; scaled so ellipticine positive control = 100%. activation, % at 7.58 µM;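 active = mean normalized replicate activation at least 10% and every replicate at or above 10%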;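 note: 0% = median of on-plate neutral control wells and 100% = ellipticine 6 µM median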
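Assay system: SV40-immortalized XiGFP fibroblast cells, line 68-5-11; buffer or medium: DMEM plus 5-aza-dC sensitizer; compound: one concentration, pinned; timing: compounds 3 days, fix/stain 15 min at room temperature; benchmarks: positive control ellipticine, 6 µM final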
NTR1 ag conf = NTR1 agonists, single-dose retest, confirmation, imaging, U2OS cells, beta-arrestin-GFP, single concentration. shares compounds with NTR1 ag. NTR1-U2OS beta-arrestin-GFP translocation imaging. activation, % at 20 µM. hit rate 38% among 480. AID 504550, 2011;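 active = mean activation at 20 µM of at least 40%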;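 note: 0% = DMSO without peptide and 100% = 100 nM NTR1 peptide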
Active calls of the source: *; . = no result shown.

SMILES	beta cell repl	T cell modulator	V-ATPase pHluor	Arrestin-AP2 inh	NTR1 ag	XiGFP reactiv	NTR1 ag conf
N=c1c(C(=O)NCCc2ccccc2)cc2c(=O)n3ccccc3nc2n1Cc1ccco1	-3.9	165.2	-4.5	-10.2	43.4*	0.0	6.2
CCCCn1c(SCC(=O)N2CCC(C)CC2)nc2cc(S(N)(=O)=O)ccc21	-0.7	416.7	14.3*	9.2	44.2*	.	49.9*
O=C(CCN1C(=O)C2C3C=CC(C4CC34)C2C1=O)OCC(=O)c1ccccc1 (centres undefined)	-3.3	387.4	0.1	-11.4	3.2	-0.1	.
O=C1NC[C@@H](Cc2cccc3ccccc23)N(CCCCC2CCCCC2)C1=O	-6.5	137.3	-0.9	10.1	40.9*	0.0	-1.9
COc1ccc(CNC(=O)C[C@@H]2CC[C@H](NS(=O)(=O)c3cccc(OC)c3)[C@H](CO)O2)cc1	.	.	.	.	.	0.1	.
CC(C)Nc1ccc(Nc2ccnc3cc4ccccc4cc23)cc1	-5.8	84.3	4.2	25.2	51.2*	-0.7	84.8*
COc1ccc(CNC(C)C2COc3ccccc3O2)c(OC)c1 (centres undefined)	1.7	440.5	4.8	5.6	-0.2	.	.
COC/C=C/C1=CC2=CC(=O)C(C)(OC(=O)c3cnc4ccccc4n3)C(=O)C2=CN1CC1CC1 (centres undefined)	-5.0	732.7	-3.9	10.4	-0.1	.	.
CC1=CN2C(=N)/C(=C/c3ccco3)C(=O)N=C2S1	0.0	309.4	-3.1	4.3	0.0	-0.2	.
COc1ccc(NC(=O)N(C)C[C@H]2Oc3ccc(NS(=O)(=O)c4ccc(OC)cc4)cc3C(=O)N([C@@H](C)CO)C[C@@H]2C)cc1	.	.	.	.	.	0.2	.
CCCCNc1c(-c2cccc(-c3cc(C(C)=O)cs3)c2)nc2ccc(C)cn12	-7.3	93.4	-0.7	9.7	40.6*	0.0	22.4
O=C(CN(C(=O)c1ccc(Cl)cc1)N1C(=O)C2CCCCC2C1=O)c1ccc(Cl)cc1 (centres undefined)	-2.1	135.3	-2.1	7.9	51.9*	.	46.9*
O=C1/C(=C/c2ccco2)SC(=S)N1CC1CCCO1 (centres undefined)	-1.6	173.3	-0.2	4.8	1.0	0.0	.
CC(=O)Nc1cccc(C(=O)/C=C/c2ccc(Br)cc2)c1	-5.3	119.7	-4.8	4.2	47.6*	0.0	72.6*
COc1ccc(C(=O)/C=C2/C(=O)Nc3ccccc32)cc1	-5.2	243.8	-3.9	5.4	27.9	0.0	.
CC(C)NC(=O)N(C)C[C@@H]1OCCCC[C@H](C)Oc2ccc(NC(=O)c3ccncc3)cc2C(=O)N([C@H](C)CO)C[C@@H]1C	.	.	.	.	.	0.0	.
O=C(NNc1c2ccccc2nc2ccccc12)c1ccccc1O	-2.2	212.0	0.3	10.4	49.5*	0.0	3.5
COc1ccc(-c2cc(C(=O)N3CCN(c4ccccc4)CC3)no2)cc1	-1.4	217.5	1.6	-6.6	9.7	0.0	.
FC(F)(F)c1cccc(N2CCN(c3ccc4nnc(-c5ccccc5)n4n3)CC2)c1	-5.6	.	1.6	11.0	58.4*	.	10.4
CCOC(=O)C1=C(COC(=O)c2ccccc2OC)NC(=O)NC1C (centres undefined)	-1.8	.	-3.7	17.1	0.3	-0.1	.
O=C(NNS(=O)(=O)c1ccccc1[N+](=O)[O-])c1cc2ccccc2cc1O	0.2	115.1	-3.6	4.3	-0.8	0.4	.
COc1cc2c3nnc(-c4ccccc4)c-3cn(Cc3ccc(F)cc3)c2cc1OC	-6.2	209.6	-3.0	-6.8	12.0	0.0	.
COc1ccccc1C(=O)N(NC(=O)Oc1ccccc1)C(C)(C)C	-1.2	285.0	2.3	24.9	0.5	-0.1	.
